ChEMBL document CHEMBL5104115, “Design, synthesis of novel triptolide-glucose conjugates targeting glucose Transporter-1 and their selective antitumor effect” (Eur J Med Chem, 2022)
The source made the active and inactive calls. The rule behind the calls is not given here.

What was measured:
[1] = Toxicity in BALB/c nude mouse xenografted with human NCI-H1975 cells assessed as irregular spermatogenic tubules at 2 mg/kg administered ip, qd for 2 weeks; details: in vivo, 336 h
[2] = Drug distribution in NCI-H1975 tumor bearing nude mouse model assessed as tumor to liver ratio of triptolide metabolite at 2 mg/kg, iv by LC-MS analysis; type: ADME, organism-based; details: in vivo
How it was run: (§1)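 NCI-H1975 xenograft mice, tumors about 500 mm3, 3 per group, fasted 12 h with water available. Given 2 mg/kg iv and sacrificed 1 h later. Heart, liver, lung, kidney and tumor weighed and flash-frozen. 1.0 g tissue homogenized in 2.0 mL saline, methanol-precipitated, reconstituted. Parent, triptolide succinate and triptolide measured by LC-MS; tumor/organ ratios calculated.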

NCI-H1975 [3] = experiment: Antitumor activity against human NCI-H1975 cells xenografted in BALB/c nude mouse assessed as tumor growth inhibition at 1 mg/kg, ip, qd for 2 weeks relative to control; details: NCI-H1975, 336 h, read-out: TGI
NCI-H460 [4] = experiment: Induction of apoptosis in human NCI-H460 cells assessed as viable cells at 20 uM measured after 48 hrs by Annexin V-FITC/PI staining method (reference value: 86.7%); type: functional; details: read-out: Activity
HT-29 = experiment: Cytotoxicity against human HT-29 cells incubated for 72 hrs by MTT assay; type: functional, cell-based; details: HT-29, 72 h
How it was run: (§2)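 Cells seeded at 4000/well, incubated overnight, then exposed to a range of concentrations, or DMSO vehicle, for 72 h. MTT (5 mg/mL solution) added for 4 h and formazan dissolved in DMSO. Absorbance read at 570 nm, and IC50 derived from the curves. Tumor lines were grown in RPMI 1640; HUVEC, HaCaT and LO2 were grown in DMEM, each with 10% FBS at 37 °C and 5% CO2.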

[5] = Drug distribution in NCI-H1975 tumor bearing nude mouse model assessed as tumor to heart ratio of triptolide metabolite at 2 mg/kg, iv by LC-MS analysis; type: ADME, organism-based; details: in vivo
How it was run: as §1

[6] = Cytotoxicity against HUVEC transfected with OE overexpressing Glut1assessed as decrease in cell viability incubated for 72 hrs by MTT assay; type: toxicity, cell-based; details: human, HUVEC cells transfected with OE overexpressing Glut1
How it was run: (§3)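 HUVEC kept in DMEM with 10% FBS, made to overexpress Glut-1 (OE) or carry vector (OE V) by lentiviral infection and puromycin selection for 14 days, with Western blot check. Seeded at 4000 cells/well, treated over a concentration range or DMSO for 72 h, then MTT at 570 nm. IC50 taken from at least three replicates.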

[7] = Toxicity in BALB/c nude mouse xenografted with human NCI-H1975 cells assessed as reduction of cytoplasmic vacuoles at 2 mg/kg administered ip, qd for 2 weeks; details: in vivo, 336 h
[8] = Stability in mouse serum measured after 8 hrs by HPLC analysis; type: ADME, cell-free
NCI-H1975 [9] = experiment: Cytotoxicity against Glut1 knocked down human NCI-H1975 cells transfected with KD1 assessed as decrease in cell viability incubated for 72 hrs by MTT assay; type: functional, cell-based; details: NCI-H1975, 72 h
How it was run: (§4)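 Stable Glut-1 knockdown (KD1, KD2, vector KD V) or overexpression (OE, vector OE V) NCI-H1975 cells made by 12 h lentiviral infection, 72 h culture, then 14 days puromycin selection; Glut-1 confirmed by Western blot. Cells seeded at 4000/well overnight, dosed over a concentration range or DMSO for 72 h. MTT read at 570 nm; IC50 from ≥3 replicates.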

NCI-H460 [10] = experiment: Induction of apoptosis in human NCI-H460 cells assessed as late apoptotic cells at 50 uM measured after 48 hrs by Annexin V-FITC/PI staining method (reference value: 8.47%); type: functional
NCI-H460 [11] = experiment: Induction of apoptosis in human NCI-H460 cells assessed as necrotic cells at 50 uM measured after 48 hrs by Annexin V-FITC/PI staining method (reference value: 1.62%); type: functional
NCI-H460 [12] = experiment: Induction of mitochondrial membrane potential loss in human NCI-H460 cells by flow cytometric analysis; type: functional, cell-based
How it was run: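 Treated NCI-H460 cells suspended in 1% BSA DPBS and stained with TMRE (from a 1 mM stock) for 20 min in the dark. Cells then washed and resuspended in 1% BSA DPBS. Relative TMRE fluorescence intensity taken as the readout of membrane potential.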

[13] = Toxicity in BALB/c nude mouse xenografted with human NCI-H1975 cells assessed as loss of body weight at 1 to 2 mg/kg administered ip, qd for 2 weeks measured every 3 days; details: in vivo, 336 h
NCI-H1975 [14] = experiment: Cytotoxicity against Glut1 knocked down human NCI-H1975 cells transfected with KD2 assessed as decrease in cell viability incubated for 72 hrs by MTT assay; type: functional, cell-based; details: NCI-H1975, 72 h
How it was run: as §4

NCI-H460 [15] = experiment: Induction of apoptosis in human NCI-H460 cells assessed as necrotic cells at 20 uM measured after 48 hrs by Annexin V-FITC/PI staining method (reference value: 1.62%); type: functional
[16] = Cytotoxicity against human L02 cells incubated for 72 hrs by MTT assay; type: toxicity, cell-based
How it was run: as §2

NCI-H460 [17] = experiment: Induction of apoptosis in human NCI-H460 cells assessed as late apoptotic cells at 20 uM measured after 48 hrs by Annexin V-FITC/PI staining method (reference value: 8.47%); type: functional
NCI-H460 [18] = experiment: Induction of apoptosis in human NCI-H460 cells assessed as early apoptotic cells at 50 uM measured after 48 hrs by Annexin V-FITC/PI staining method (reference value: 3.26%); type: functional
NCI-H460 [19] = experiment: Induction of apoptosis in human NCI-H460 cells assessed as viable cells at 50 uM measured after 48 hrs by Annexin V-FITC/PI staining method (reference value: 86.7%); type: functional; details: read-out: Activity
[20] = Cytotoxicity against HUVEC transfected with OE V overexpressing Glut1assessed as decrease in cell viability incubated for 72 hrs by MTT assay; type: toxicity, cell-based; details: human, HUVEC cells transfected with OE V overexpressing Glut1
How it was run: as §3

[21] = Toxicity in BALB/c nude mouse xenografted with human NCI-H1975 cells assessed as decreased spermatogenic cells at 2 mg/kg administered ip, qd for 2 weeks; details: in vivo, 336 h
NCI-H460 [22] = experiment: Down regulation of RNA polymerase II in human NCI-H460 cells measured after 48 hrs by Western blotting analysis; type: functional, cell-based
How it was run: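 NCI-H460 cells treated for 48 h, harvested by trypsinization and lysed on ice in NP-40 buffer (50 mmol/L Tris pH 8.0, 150 mmol/L NaCl, 1% NP-40). Protein quantified by BCA and resolved by SDS-PAGE. Blots probed for RNA Pol II (1:1000), with GAPDH as loading control, and detected by chemiluminescence.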

[23] = MRT (0 to 3 hrs) in NCI-H1975 tumor bearing nude mouse model serum at 1 mg/kg, iv; type: ADME, organism-based
NCI-H1975 [24] = experiment: Antitumor activity against human NCI-H1975 cells xenografted in BALB/c nude mouse assessed as tumor growth inhibition at 2 mg/kg, ip, qd for 2 weeks relative to control; details: NCI-H1975, 336 h, read-out: TGI

## CC(C)[C@]12O[C@H]1[C@@H]1O[C@]13[C@]1(O[C@H]1C[C@H]1C4=C(CC[C@@]13C)C(=O)OC4)[C@@H]2OC(=O)CCC(=O)O[C@H]1C(O)O[C@H](CO)[C@@H](O)[C@@H]1O (stereo not given in full)
[1]
  Activity: Toxic
[2]
  Ratio: 9.3
NCI-H1975 [3]
  inhibition in vivo at 1 mg/kg: 75.4%
NCI-H460 [4]
  viability at 20 µM: 32.6%
HT-29
  IC50: 2.19 µM
[5]
  Ratio: 7.3
[6]
  IC50 at 72 h: 3.17 µM
[7]
  Activity: Toxic
[8]
  Stability: Stable
NCI-H1975 [9]
  IC50: 7.01 µM
NCI-H460 [10]
  Activity: 21.4%
NCI-H460 [11]
  Activity: 5.77%
NCI-H460 [12]
  Activity: Active
[13]
  Activity: Non-Toxic
NCI-H1975 [14]
  IC50: 11.6 µM
NCI-H460 [15]
  Activity: 4.89%
[16]
  IC50 at 72 h: 1.32 µM
NCI-H460 [17]
  Activity: 27.4%
NCI-H460 [18]
  Activity: 50.2%
NCI-H460 [19]
  viability at 50 µM: 22.7%
[20]
  IC50 at 72 h: 9.22 µM
[21]
  Activity: Toxic
NCI-H460 [22]
  Activity: Active
[23]
  MRT last: 33.6 min
NCI-H1975 [24]
  inhibition in vivo at 2 mg/kg: 90.4%
